Experimental findings from ChEMBL document CHEMBL1155524, “Bis-azaaromatic quaternary ammonium salts as ligands for the blood-brain barrier choline transporter” (Bioorg Med Chem Lett, 2010) are described below.

A short description of this assay: Binding affinity to blood-brain barrier choline transporter in rat brain assessed as inhibition of [3H]choline uptake. The class given is tissue-based. Summed up: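 In situ rat brain perfusion (Takasato method, Allen and Smith modification). Analog co-perfused at a single concentration, with brain uptake of [3H]-choline measured. Ki is the analog concentration inhibiting 50% of [3H]-choline uptake into brain, derived from the single-concentration inhibition. n = 4–6 animals. Ki values compared by ANOVA with Bonferroni multiple comparisons test.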

With `c1ccc2c[n+](CCCCCCCCCCCC[n+]3ccc4ccccc4c3)ccc2c1`, the Ki (as a rule, the equilibrium dissociation constant of an inhibitor or competing ligand from its target) stood at 22 µM. The same measure for `c1ccc2c[n+](CCCCCCCCCC[n+]3ccc4ccccc4c3)ccc2c1`: 10 µM; for `Cc1ccc[n+](CCCCCCCCCCC[n+]2cccc(C)c2)c1`: 36 µM; for `Cc1cc[n+](CCC#Cc2ccc(C#CCC[n+]3ccc(C)cc3)cc2)cc1`: 8.5 µM. The same measure for `CCCCCCCC[n+]1cccc([C@@H]2CCCN2C)c1`: 49 µM; for `c1ccc2c[n+](CCCCCC[n+]3ccc4ccccc4c3)ccc2c1`: 29 µM; for `Cc1ccc[n+](CCCC#Cc2cccc(C#CCCC[n+]3cccc(C)c3)c2)c1`: 140 µM.

Consider `Cc1ccc[n+](CCCC#Cc2ccccc2C#CCCC[n+]2cccc(C)c2)c1`, for which the Ki amounted to 319 µM. In the case of `Cc1ccc[n+](CCC#Cc2ccc(C#CCC[n+]3cccc(C)c3)cc2)c1`, the Ki amounted to 15 µM. Turning to `Cc1ccc[n+](CCCCCCCCC[n+]2cccc(C)c2)c1`, the Ki was 30 µM. Turning to `Cc1ccc[n+](CCCCCC[n+]2cccc(C)c2)c1`, the Ki was 26 µM.

As to `Cc1ccc[n+](CCCCCCCCCCCC[n+]2cccc(C)c2)c1`, the Ki stood at 36 µM. The same measure for `Cc1ccc[n+](CCCCCCCC[n+]2cccc(C)c2)c1`: 24 µM. As for `Cc1ccc[n+](CCCCCCCCCC[n+]2cccc(C)c2)c1`, the Ki is 22 µM.

Regarding `Cc1cc[n+](CCC#Cc2ccc(C#CCC[n+]3ccc(C)c(C)c3)cc2)cc1C`, the Ki stood at 8.4 µM. Consider `C(#Cc1ccc(C#CCC[n+]2ccc3c(c2)CCCC3)cc1)CC[n+]1ccc2c(c1)CCCC2`, for which the Ki worked out at 5.4 µM. Consider `Cc1cc(C)c[n+](CCC#Cc2ccc(C#CCC[n+]3cc(C)cc(C)c3)cc2)c1`, for which the Ki amounted to 7.4 µM. The same measure for `C[N+](C)(C)CCO` [CHOLINE]: 41 µM.
